# Screening results from PubChem BioAssay.
# Shown are actives, neighbours in structure and some others; about 1.5% of the full set was active somewhere.
# EBI2 block – EBI2 receptor antagonists, beta-arrestin recruitment, primary screen, cell-based, luminescence, 7a,25-OHC stimulation, uHTS | AID 651636, 2012 | G-protein coupled receptor 183 (Homo sapiens), P32249 | inhibition, % at 5 µM | hit rate 0.81% among 360,000 | 7a,25-OHC stimulated; in the data active = inhibition above about 38%;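 also: enzyme fragment complementation signal reports receptor beta-arrestin coupling in cells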
# APJ antag – antagonists of human apelin receptor APJ, primary screen, CHO-K1 cells, beta-arrestin complementation, luminescence; P35414; inhibition, % at 20 µM; hit rate 0.32% among 330,000;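 active = inhibition above about 40% at 20 µM, limit read from the data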;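 also: cells challenged with 10 nM apelin-13 agonist together with compound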
# Target sequence (P35414 whole entry, looked up): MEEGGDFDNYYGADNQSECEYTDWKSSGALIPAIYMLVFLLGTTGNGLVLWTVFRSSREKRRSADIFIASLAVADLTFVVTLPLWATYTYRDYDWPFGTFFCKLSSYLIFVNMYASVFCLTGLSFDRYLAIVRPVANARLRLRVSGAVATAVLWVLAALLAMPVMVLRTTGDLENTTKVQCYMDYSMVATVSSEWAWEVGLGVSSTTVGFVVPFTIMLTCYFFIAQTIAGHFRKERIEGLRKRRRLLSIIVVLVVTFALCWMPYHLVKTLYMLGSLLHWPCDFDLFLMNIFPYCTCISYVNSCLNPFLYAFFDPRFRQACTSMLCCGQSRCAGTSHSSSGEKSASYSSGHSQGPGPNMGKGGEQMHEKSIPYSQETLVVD
# CCR6 antag – CCR6 receptor antagonists, primary screen, cell-based, CHO-K1, luminescence, beta-arrestin, uHTS; C-C chemokine receptor type 6 (Homo sapiens), P51684; CHO-K1 CCR6 PathHunter beta-arrestin, CCL20-stimulated; inhibition, % at 20 µM; hit rate 0.49% among 340,000; AID 493098, 2011;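 active = compounds whose inhibition of the agonist-driven luminescence signal at 20 µM reaches about 50%, limit read from the data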;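 also: cells stimulated with CCL20 at 14 nM final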
# APJ agonist – agonists of human apelin receptor APJ, primary screen, CHO-K1 cells, PathHunter beta-arrestin, luminescence; P35414; AID 2520, 2010; hit rate 0.11% among 330,000; activation, % at 20 µM; 0% DMSO wells, 100% apelin;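 active = activation more than six SD over the plate average, tested at 20 µM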
#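 Assay system – PathHunter CHO-K1 APJ (AGTRL-1) beta-arrestin reporter cells · Compound – one dose, 20 µM compound, 1% DMSO · Timing – compound 90 min 25 °C, reagent 1 h · Measured by – luminescence from split beta-galactosidase complementation, Galacton Star/Emerald II substrate · Measure – beta-arrestin recruitment to APJ as agonist activity, luminescent signal · Benchmarks – DMSO vs Apelin-13 10 nM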
# CXCR6 block – CXCR6 receptor inhibitors, primary screen, cell-based, beta-arrestin, luminescence, CHO-K1 PathHunter, 1536-well | C-X-C chemokine receptor type 6 (Homo sapiens), O00574 | inhibition, % at 20 µM | hit rate 0.36% among 360,000 | AID 602244, 2012; in the data active = inhibition above about 34%, passing the limit was not always enough;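 also: antagonist mode with CXCL16 agonist at 10 nM final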
# Hits are given with their value; n = inactive; x = no result given; ! = a repeat was not active.
SMILES,EBI2 block,APJ antag,CCR6 antag,APJ agonist,CXCR6 block
COc1cc(C(=O)OC(C)CN2C(C)CCCC2C)cc(OC)c1OC (stereo unspecified),n,n,n,n,n
CC(C)(C)OC(=O)CC[C@@H](C(=O)NCCCCCCCCCCC(=O)N1CCN(C(=O)OC(C)(C)C)CC1)n1cc(CCCCCNC(=O)OC(C)(C)C)nn1,n,n,n,n,n
Cc1c(CCOC(=O)C2C3CC4CC(C3)CC2C4)sc[n+]1CC(=O)c1ccc(Br)cc1 (stereo unspecified),n,n,53!,n,n
Oc1c(Cl)cc(Cl)cc1/C=N/Nc1ncc(Br)cn1,76,n,74,n,62
COc1ccc(-c2sc(NC(=O)c3ccc(C)cc3)nc2-c2ccc([N+](=O)[O-])cc2)cc1,n,n,52,n,n
CCCNC(=O)C1(C)CCCN(C(=O)c2ccccc2OC(F)(F)F)C1 (stereo unspecified),n,x,x,x,n
O=C(Cc1ccc(NC(=O)C2CCN(C(=O)C3CC3)CC2)cc1)Nc1cccc(C(=O)N2CCCC2)c1,n,x,n,x,n
Cc1ccc(NC(=O)Cn2sc3nc(C)cc(C)c3c2=O)c(Cl)c1,n,n,n,n,n
CCCC(CNC(C)=O)(C1=CCCCC1)c1ccccc1 (stereo unspecified),n,x,x,x,n
CCOc1ccc(NCC(=O)c2ccc(C)cc2)cc1,n,n,68,n,51
COc1ccc(CCNC(=O)COC(=O)Cc2cccc3ccccc23)cc1,n,n,n,n,n
COc1ccc(C(=O)/C=C/C(=O)N(CC(=O)NC2CCCCC2)Cc2ccccc2)c(O)c1,n,x,97,x,71
COc1ccccc1CCNC(=O)C(=O)NCC1OCCCN1S(=O)(=O)c1ccc(F)cc1C (stereo unspecified),n,n,n,n,n
CCCCCCCCSC1=CC(=O)C(OC)=C(OC)C1=O,n,x,x,x,39
CCN(CC(=O)Nc1c(F)cccc1F)C(=O)c1cccc(S(=O)(=O)N(C)c2ccccc2)c1,n,n,n,n,n
Cc1ccc(C(=O)N/C(=C/c2ccc(N(C)C)cc2)C(=O)NCC2CCCO2)cc1 (stereo unspecified),n,n,n,n,n
COc1ccc(N2C(=O)C3CC(C)=C(C)CC3C2=O)c(OC)c1 (stereo unspecified),n,n,n,n,n
CCOc1ccccc1NC(=O)C1CCCN(S(=O)(=O)c2ccc(-n3cnnn3)cc2)C1 (stereo unspecified),n,n,n,n,n
NC(=O)c1ncn([C@@H]2O[C@H](CNS(=O)(=O)c3cc4ccccc4s3)[C@@H](O)[C@H]2O)n1,n,x,n,x,n
Cc1ccc(CNC(=O)c2ccc(Cn3cc(-c4ccc(C)cc4)nc3-c3ccncc3)cc2)cc1,71,n,n,n,n
O=[N+]([O-])c1cc(Cl)cc(/C=N/n2cnnc2)c1O,n,n,n,n,32
Cc1ccc(C(=O)NCC(=O)N2CCCCCC2)cc1,n,n,n,n,n
Oc1ccccc1Cc1c(O)ccc2ccccc12,n,n,n,n,n
CC(=O)Nc1ccc(NC(=O)c2nc(S(=O)(=O)Cc3ccccc3)ncc2Cl)cc1,n,n,n,n,n
C=CCS/C(N)=N\N=C\c1cc(Br)cc([N+](=O)[O-])c1O,n,n,62,n,34
SMILES,EBI2 block,APJ antag,CCR6 antag,APJ agonist,CXCR6 block
Nc1c(Cl)ncnc1N/N=C/c1cccnc1,n,n,n,n,n
Cc1cccc(CSCCNC(=O)COc2ccc(Cl)cc2)c1,n,n,n,n,n
O=c1[nH]c2ccccc2nc1-c1nnnn1Cc1ccccc1,n,x,x,x,n
COc1ccc(Cl)cc1NC(=O)COC(=O)Cc1cc(OC)c(OC)c(OC)c1,n,n,n,n,n
Cn1c(=O)c(=O)n(C)c2cc(S(=O)(=O)NCCOc3ccccc3Cl)ccc21,n,40,n,n,n
O=C(OCn1ncc(Cl)c(Cl)c1=O)c1cccc(C(F)(F)F)c1,52,n,59,n,50
COc1ccc(NC(=S)NC(NC(=O)c2ccccc2Cl)C(Cl)(Cl)Cl)c([N+](=O)[O-])c1 (stereo unspecified),n,n,56,n,n
CC(=O)OCCCNc1cc(Sc2ccc(Cl)cc2)c2nonc2c1[N+](=O)[O-],68,x,104,x,92
CSCC[C@H](NC(=O)N1C[C@H]2C[C@@H](C1)c1cccc(=O)n1C2)C(=O)Nc1ccc(NC(C)=O)cc1,n,n,n,n,n
Oc1c(Br)cc(Br)c2cccnc12,n,x,56,x,n
COc1ccc([N+](=O)[O-])c(S(=O)(=O)c2ccccc2)n1,n,n,65,n,59
CCOC(=O)[C@]12CCCC=C1N(CCC1=CCCCC1)C(=O)[C@H](CC(=O)NCc1cccc(C(F)(F)F)c1)C2,n,x,x,x,x
Cc1ccc(S(=O)(=O)c2ccc([N+](=O)[O-])o2)cc1,n,x,103,x,97
Cc1cc(C)c(S(=O)(=O)ON2C(=O)c3ccccc3C2=O)cc1C,n,n,67,n,n
O=[N+]([O-])c1cc(Br)cc(/C=N/n2cnnc2)c1O,n,n,n,n,n
O=C(NCCc1c[nH]c2ccccc12)C(=O)NCC(c1ccco1)N1CCN(c2ccccc2F)CC1 (stereo unspecified),58,n,n,n,n
O=C(/C=C/c1cccnc1)/C=C/c1cccnc1,n,x,59,x,n
O=C(NCc1ccc2c(c1)OCO2)c1nc(S(=O)(=O)Cc2ccccc2)ncc1Cl,n,n,63,n,n
COc1ccc(NC(=S)NC(NC(=O)c2ccc(Cl)cc2Cl)C(Cl)(Cl)Cl)c([N+](=O)[O-])c1 (stereo unspecified),n,n,n,n,33
CCN(CC)c1ccc2c(Cl)c(Br)c(=O)oc2c1,54,n,n,n,n
Brc1ccccc1OCCOc1cccc2cccnc12,n,n,n,n,n
COc1ccc([N+](=O)[O-])c(S(=O)(=O)c2ccc(Cl)cc2)n1,n,n,75,n,68
O=C(O)c1cc(-c2ccc(/C=N/Nc3ccc([N+](=O)[O-])cn3)o2)ccc1Cl,n,x,51,x,n
O=C1C(SCCO)=C(SCCO)C(=O)c2ccccc21,n,n,108,n,103
CC(C)(Oc1ccc(F)cc1)C(=O)OCC(=O)c1ccc(S(C)(=O)=O)cc1,n,n,52,n,n
Cc1ccc2[nH]c(C(=O)N3CCCCC3)cc2c1,n,n,n,n,n
COc1ccc(Br)cc1CNC(=O)CN1C(=O)C(c2ccccc2)Oc2cccnc21 (stereo unspecified),n,n,n,n,n
Cn1cc(/C=C2\SC(=O)NC2=S)c2ccccc21,n,n,53,n,n
N#CC1=C(N)C2=CCCC[C@H]2[C@H](c2ccc(Br)cc2)C1(C#N)C#N,n,x,68,x,46
